Shown is part of a subset that was picked to be rich in hits.
CHOP UPR activ = activators of apoptotic arm of unfolded protein response (CHOP). CHO-CHOP luciferase reporter, UPR activation, luminescence; percent of tunicamycin response over DMSO baseline. activation, % at 10 µM. 330,000 compounds, 0.34% hits. AID 449763;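 active = at 10 µM dose, activation of 40% or more, normalized to positive control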;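 also: 100% = tunicamycin at 10 µg/mL and 0% = DMSO alone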
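Material: CHO-CHOP cells, stable luciferase reporter of PERK-eIF2a-CHOP signalling; quantity: 500 reporter cells seeded per well; buffer or medium: F12 medium containing 10% fetal bovine serum; compound: one dose, 10 µM in 0.5% DMSO; incubation: 6 h compound treatment, 37 °C; measured by: Steady-Glo luciferase luminescence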
XBP1 UPR activ = activators of adaptive arm of unfolded protein response (XBP1). CHO-XBP1 luciferase reporter, IRE1-XBP1 UPR activation, luminescence; percent of tunicamycin response, DMSO as zero. activation, % at 20 µM. 330,000 compounds, 0.33% hits. AID 463104;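 active = versus positive control, 20 µM dose yields 30% or more activation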;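 also: 100% = tunicamycin at 10 µg/mL and 0% = DMSO only wells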
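Material: CHO-XBP1 cells stably carrying IRE1-XBP1-driven luciferase reporter / Amount: 1000 cells per well / Compound: 20 µM, 1% DMSO / Times: 6 h treatment, 37 °C / Detection: luciferase luminescence / Measure: % activation of reporter signal versus tunicamycin and DMSO controls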
CHOP inh = inhibitors of CHOP induction in ER stress response. CHO-K1 CHOP-promoter luciferase, tunicamycin-induced, 15-18 h. inhibition, % at 10 µM. 220,000 compounds, 3.8% hits. AID 2732;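 active = compounds that reduced the stress-induced luciferase reporter signal by more than about 70% of percent inhibition, limit read from the data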;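 also: 0% = tunicamycin plus vehicle and 100% = wells without tunicamycin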
697 NFkB inh = inhibitors of the PMA/ionomycin-induced NF-kB reporter in 697 B cells. AID 435022. 330,000 compounds, 0.33% hits. inhibition, % at 4 µM. 697 B-cell NF-kB luciferase reporter, 16 h; in the data active = inhibition above about 35%
Jurkat NFkB inh = lowers PMA/ionomycin-induced NF-kB signal in Jurkat cells; PMA/ionomycin-induced NF-kB luciferase reporter, luminescence; inhibition, % at 4 µM; 330,000 compounds, 0.53% hits; AID 435003; in the data active = inhibition above about 50%
Numbers without * were called inactive; nt = no result given.

SMILES	CHOP UPR activ	XBP1 UPR activ	CHOP inh	697 NFkB inh	Jurkat NFkB inh
O=C1N/C(=C\c2ccc(N3CCOCC3)c(F)c2)C(=O)N1Cc1ccccc1	4.1	11.7	85.1*	-17.6	-30.8
CCOc1ccccc1OCCC(=O)N1CCN(S(=O)(=O)c2ccccc2[N+](=O)[O-])CC1	0.5	-1.0	nt	-14.0	5.8
Cc1sc(NC(=O)CCl)c(C(=O)c2ccccc2)c1C	-6.4	-6.9	107.8*	5.8	-16.9
CCCNC(=O)c1c(N)n(-c2cccc(OC)c2)c2nc3ccccc3nc12	-0.4	0.4	88.8*	-13.4	-7.8
CCOC(=O)C1CCCN(C(=O)C2c3ccccc3Oc3ccccc32)C1 (configuration not stated)	-0.9	1.9	76.3*	4.3	3.1
O=C(CNS(=O)(=O)c1ccccc1)N1CCN(Cc2ccccc2)CC1	0.5	-0.3	nt	-2.9	5.3
CC(C)Cn1c(=O)c(C(=O)N/N=C/c2cccc(F)c2)c(O)c2ccccc21	1.5	2.6	82.1*	8.0	8.4
O=C1CCCCC1C(Nc1ccc(Cl)cc1)c1ccccc1 (configuration not stated)	0.6	0.5	93.6*	9.4	14.2
Cc1ccc(COc2ccc(/C=N/NC(=O)c3nnn(-c4nonc4N)c3COc3ccc(F)cc3)cc2)cc1	13.5	15.8	81.6*	-14.7	-92.0
CCCN(CCC)c1nc(NC2CCN(C(=O)OCC)CC2)nc(OC)n1	2.2	-4.7	71.7*	-43.8	3.1
CC(=O)Nc1ccc(OCCC[n+]2ccccc2)cc1	-1.2	-2.2	-2.3	-3.2	6.7
O=C(Nc1ccc(Cl)c([N+](=O)[O-])c1)Nc1nc2ccccc2s1	1.8	0.1	92.2*	15.7	4.9
O=[N+]([O-])c1ccc(Oc2cccc(Br)c2)c2ccncc12	0.4	-0.7	67.1	0.9	-2.1
CCOC(=O)NC(c1ccccc1)C1CCCCC1=O (configuration not stated)	1.1	-0.2	-29.9	16.2	10.7
C/C(CC(=O)Nc1ccc(C)c(Cl)c1)=N\NC(=O)c1cccc(O)c1	-0.9	-1.8	nt	-11.0	-14.8
CCN1CCC2(CC1)N=C(c1ccc(F)cc1)C(=S)N2C(=O)c1ccc(C(C)(C)C)cc1	1.3	-1.1	92.8*	-10.2	-0.1
CCN1CCN(Cc2ccc(NC(=O)c3ccc(C)c(NC(=O)c4nccnc4N)c3)cc2C(F)(F)F)CC1	-2.2	-1.0	79.0*	14.2	7.4
C=CCn1c(COc2ccc(CC)cc2)nnc1SC/C(O)=C(\C#N)c1nc2ccccc2[nH]1	0.8	-0.1	88.1*	-16.7	4.2
COc1cccc(N2CCN(C(=O)c3ccc(-c4ccccc4)cc3)CC2)c1	0.3	-3.4	nt	6.9	0.7
O=C1/C(=C/c2cccnc2)Oc2cc(OS(=O)(=O)c3ccccc3)ccc21	0.2	-0.3	30.3	-2.3	9.3
COc1cc2nc(N3CCNCC3)nc(N)c2cc1OC	-1.7	1.9	70.2*	-19.5	-30.8
COc1ccccc1N(Cc1ccccc1)S(=O)(=O)c1cccc(C(=O)Nc2ncccc2C)c1	-2.2	-2.7	nt	1.6	-6.3
COCCC(=O)N1CCC(Oc2ccc(C(=O)NCc3nccn3C)cc2)CC1	0.1	1.9	nt	12.6	-10.3
O=[N+]([O-])c1ccccc1CNc1ccc(F)c(Cl)c1	2.6	0.0	-19.6	-6.2	-4.8
NS(=O)(=O)c1cccc(NC(=O)COC(=O)c2ccccc2SCC(=O)N2CCCC2)c1	0.2	-2.8	nt	-11.4	-9.1
Cc1c(C(=O)OC(C)C)sc(N)c1C(=O)OC(C)C	2.6	5.6	81.7*	-64.2	-39.1
Cc1ccc(Oc2cc(NC(=O)CCCn3nc([N+](=O)[O-])c(Cl)c3C)cc([N+](=O)[O-])c2)cc1	0.9	-0.9	80.7*	8.9	3.0
COc1ccccc1NC(=O)c1cc2c(s1)-c1ccccc1S(=O)(=O)C2	1.1	-2.0	3.3	30.2	14.2
